ChEMBL document CHEMBL3102857, “Synthesis and biological evaluation of 6H-pyrido[2',1':2,3]imidazo[4,5-c]isoquinolin-5(6H)-ones as antimitotic agents and inhibitors of tubulin polymerization” (Bioorg Med Chem, 2014)
Activity calls are given as the source filed them. The calls are words filed in the database; no cut-off is given here.

How the values were obtained:
[1] = target: T1, Tubulin (Homo sapiens) (UniProt P68371+Q9H4B7+P0DPH7+P68366+Q13509+Q71U36+P04350+Q3ZCM7+P07437+P68363+Q9BQE3+Q6PEY2+Q13885+Q9BVA1+Q9BUF5); experiment: Inhibition of tubulin polymerization (unknown origin) at 20 uM by spectrophotometric analysis; format: protein-complex assay
In short: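 Purified tubulin combined with 20 µM compound on ice, then moved to 37 °C. Buffer: 80 mM PIPES pH 6.9, 0.5 mM EGTA, 2 mM MgCl2, 1 mM GTP. Polymerization followed by absorbance at 340 nm.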

[2] = target: T1, Tubulin (Homo sapiens); experiment: Displacement of [3H]-colchicine from tubulin (unknown origin) at 20 uM preincubated for 1 hr followed by radioligand addition measured after 30 mins by competitive binding assay; format: protein-complex assay
[3] = tested on: HeLa; experiment: Cell cycle arrest in human HeLa cells assessed as decrease in accumulation at S phase at 0.5 uM after 12 hrs by propidium iodide staining-based flow cytometric analysis; format: functional
In short: (§1)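 Cells given 0.5 µM compound for 12 h, harvested, PBS-washed, fixed in cold 70% ethanol at 4 °C. Stained with propidium iodide ([…] as printed). DNA content analysed by flow cytometry for G0/G1, S and G2/M fractions.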

[4] = tested on: HeLa; experiment: Cell cycle arrest in human HeLa cells assessed as accumulation at G2/M phase at 0.5 uM after 12 hrs by propidium iodide staining-based flow cytometric analysis (reference value: 3%); format: functional; in short: as §1
[5] = tested on: HeLa; experiment: Antiproliferative activity against human HeLa cells after 72 hrs by SRB assay; format: functional, cell-based
In short: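 HeLa cells exposed to compound for 72 h, fixed with cold 10% TCA, stained with SRB in 1% acetic acid. Bound dye dissolved in 10 mM Tris-HCl and read at 515 nm. Inhibition % = [1 − (A515 treated/A515 control)] × 100. IC50 by Logit method, mean ± SD of at least three independent tests.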

[6] = tested on: HeLa; experiment: Antimitotic activity against human HeLa cells assessed as multipolar mitotic spindle with disordered chromosome organization at 0.5 uM after 12 hrs by DAPI staining-based immunofluorescence microscopic analysis; format: functional, cell-based
In short: (§2)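 HeLa cells on glass coverslips, 0.5 µM compound for 12 h; fixed in 4% paraformaldehyde, permeabilized with 0.2% Triton X-100, blocked with 3% BSA. Stained with anti-α-tubulin (1:200) and Alexa Fluor 488 goat anti-mouse IgG (1:100), 1 h each, then DAPI. Imaged by fluorescence and confocal microscopy. Abnormal spindles scored as percentage of total mitotic cells.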

[7] = tested on: HeLa; experiment: Cell cycle arrest in human HeLa cells assessed as decrease in accumulation at G0/G1 phase at 0.5 uM after 12 hrs by propidium iodide staining-based flow cytometric analysis; format: functional; in short: as §1
[8] = tested on: HeLa; experiment: Antimitotic activity against human HeLa cells assessed as disruption of mitotic spindle assembly at 0.5 uM after 12 hrs by DAPI staining-based immunofluorescence microscopic analysis; format: functional, cell-based; in short: as §2

SMILES	inhibition [1] [%]	inhibition [2] [%]	IC50 [5] [nM]	other results
COc1ccc(CCn2c(=O)c3ccccc3c3nc4ccc(NCc5cccnc5)cn4c32)cc1	74	78	60	Activity [3]: Active; Activity [4]: 41%; Activity [6]: Active; Activity [7]: Active; Activity [8]: Active
COc1ccc(Cn2c(=O)c3ccccc3c3nc4cc(C)c(Br)cn4c32)cc1	–	–	> 10000	–
COc1ccc(CCn2c(=O)c3ccccc3c3nc4ccc(NCCO)cn4c32)cc1	26	34	350	–
COc1ccc(CCn2c(=O)c3ccccc3c3nc4ccc(-n5ccnc5)cn4c32)cc1	40	36	120	–
COc1ccc(Cn2c(=O)c3ccccc3c3nc4c(C)cccn4c32)cc1	–	–	> 10000	–
COc1ccc(Cn2c(=O)c3ccccc3c3nc4ccc(C)cn4c32)cc1	–	–	6600	–
COc1ccc(CCCn2c(=O)c3ccccc3c3nc4ccccn4c32)cc1	–	–	> 10000	–
COc1ccc(CCn2c(=O)c3ccccc3c3nc4ccc(NCc5ccncc5)cn4c32)cc1	63	53	100	–
COc1ccc(CCn2c(=O)c3ccccc3c3nc4ccc(NCCCn5ccnc5)cn4c32)cc1	33	21	770	–
CC[C@]1(O)C[C@H]2CN(CCc3c([nH]c4ccccc34)[C@@](C(=O)OC)(c3cc4c(cc3OC)N(C=O)[C@H]3[C@@](O)(C(=O)OC)[C@H](OC(C)=O)[C@]5(CC)C=CCN6CC[C@]43[C@@H]65)C2)C1 [VINCRISTINE]	77	–	15	–
CN(c1ccc(Cn2c(=O)c3ccccc3c3nc4ccccn4c32)cc1)S(C)(=O)=O	–	–	> 10000	–
COc1ccc(CCn2c(=O)c3ccccc3c3nc4ccc(NCCN5CCOCC5)cn4c32)cc1	15	15	1200	–
CCN(CC)CCNc1ccc2nc3c4ccccc4c(=O)n(CCc4ccc(OC)cc4)c3n2c1	18	20	2280	–
O=c1c2ccccc2c2nc3ccccn3c2n1Cc1ccc2c(c1)OCO2	–	–	> 10000	–
COc1ccc(Cn2c(=O)c3ccccc3c3nc4cccc(C)n4c32)cc1	–	–	> 10000	–
COc1ccc(CCn2c(=O)c3ccccc3c3nc4ccc(NCc5ccccn5)cn4c32)cc1	27	22	240	–
COc1ccc(Cn2c(=O)c3ccccc3c3nc4ccc(Br)c(C)n4c32)cc1	–	–	> 10000	–
O=c1c2ccccc2c2nc3ccccn3c2n1Cc1ccc(OC(F)(F)F)cc1	–	–	> 10000	–

Continued, in another order:

inhibition [1] [%]	inhibition [2] [%]	IC50 [5] [nM]	SMILES	other results
–	–	> 10000	CC(=O)OCCn1c(=O)c2ccccc2c2nc3ccccn3c21	–
–	–	> 10000	COc1ccc(Cn2c(=O)c3ccccc3c3nc4ccccn4c32)cc1OC	–
–	–	> 10000	COC(=O)CCn1c(=O)c2ccccc2c2nc3ccccn3c21	–
–	–	> 10000	COC(=O)Cn1c(=O)c2ccccc2c2nc3ccccn3c21	–
–	–	1800	COc1ccc(Cn2c(=O)c3ccccc3c3nc4ccccn4c32)cc1	Activity [3]: Active; Activity [4]: 4%; Activity [7]: Active
–	–	2240	COc1ccc(Cn2c(=O)c3ccccc3c3nc4ccccn4c32)c(OC)c1	–
–	–	> 10000	O=c1c2ccccc2c2nc3ccccn3c2n1Cc1ccco1	–
76	74	70	COc1ccc(CCn2c(=O)c3ccccc3c3nc4ccccn4c32)cc1	Activity [3]: Active; Activity [4]: 37%; Activity [6]: Active; Activity [7]: Active; Activity [8]: Active
–	–	> 10000	O=c1c2ccccc2c2nc3ccccn3c2n1CCc1ccc(O)cc1	–
